The source of these data is ChEMBL document CHEMBL1126988, “Quinolone antibacterials containing the new 7-[3-(1-aminoethyl)-1- pyrrolidinyl] side chain: the effects of the 1-aminoethyl moiety and its stereochemical configurations on potency and in vivo efficacy” (J Med Chem, 1993).

Assay [1] has as its system Escherichia coli. The experiment in a line: Antibacterial activity in vitro against Escherichia coli Vogel. The assay is classed as functional. In short, it runs like this:
(§1)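 Standard microtitration broth assay against a panel of 10 Gram-positive and Gram-negative organisms. MIC read in µg/mL and averaged over multiple experiments.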

For assay [2], the system named is Escherichia coli. The assay can be described thus: Antibacterial activity against Escherichia coli Vogel after oral administration in mouse. The assay is classed as functional. The note with it: Escherichia coli, po; read-out: PD50.
The test system of assay [3] is Escherichia coli. The assay can be described thus: Antibacterial activity against Escherichia coli Vogel after subcutaneous administration in mouse. In kind it is functional. As to conditions: Escherichia coli, sc; read-out: PD50.
The next assay concerns Enterobacter cloacae. The experiment in a line: Minimum inhibitory concentration in vitro against Enterobacter cloacae MA 2646. The assay is classed as functional.
A further assay relates to Enterococcus faecalis. The assay can be described thus: Minimum inhibitory concentration was evaluated in vitro against Enterococcus faecalis MGH-2. In kind it is functional. In short, it runs like this: as §1
The subject of a further assay is Klebsiella pneumoniae. The assay can be described thus: Minimum inhibitory concentration was evaluated in vitro against Klebsiella pneumoniae MGH2. The assay is classed as functional. In short, it runs like this: as §1
A further assay is filed under the species Mus musculus. The experiment in a line: Compounds were evaluated for phototoxicity no-effect dose in mouse. The assay is classed as functional. In short, it runs like this: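 Depilated female CD-1 mice, five per dose plus controls. Animals are dosed orally and then exposed daily to UV-A (320–400 nm) for 3 h, for up to 4 days or until a definite positive response. Redness or erythema relative to controls, read 24 h after irradiation, counts as positive. Reported as the highest dose with no effect (mg/kg).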

In another assay the test system is Providencia rettgeri. The experiment in a line: Minimum inhibitory concentration was evaluated in vitro against Providencia rettgeri M1771. In kind it is functional. In short, it runs like this: as §1
In another assay the test system is Pseudomonas aeruginosa. The assay can be described thus: Minimum inhibitory concentration was evaluated in vitro against Pseudomonas aeruginosa UI-18. In kind it is functional. In short, it runs like this:
as §1

The test system of assay [4] is Staphylococcus aureus. The assay can be described thus: Minimum inhibitory concentration was evaluated in vitro against Staphylococcus aureus H 228. In kind it is functional. An outline of the steps: as §1
Assay [5] relates to Staphylococcus aureus. The assay can be described thus: Minimum inhibitory concentration was evaluated in vitro against Staphylococcus aureus UC 76. In kind it is functional. In short, it runs like this:
as §1

The next assay deals with Streptococcus pneumoniae. The assay can be described thus: Minimum inhibitory concentration was evaluated in vitro against Streptococcus pneumoniae SV-1. The assay is classed as functional. An outline of the steps:
as §1

Assay [6] concerns Streptococcus pyogenes. The assay can be described thus: Antibacterial activity measured as mouse protection against Streptococcus pyogenes C 203 after subcutaneous administration. The assay is classed as functional. As to conditions: for ED50: Streptococcus pyogenes, C 203, sc, read-out: PD50.
The nature of assay [7]: Clonogenic cytotoxicity against hamster V-79 cells. The assay is classed as functional, Cricetulus griseus, V79. In short, it runs like this: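 Chinese hamster V-79 cells grown overnight, then drug-treated for 3 h at 37 °C. Medium is replaced with fresh medium and cells are incubated 5 days to allow colony formation. IC50 (µg/mL) is the concentration inhibiting colony formation by 50% relative to control.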

Assay [8] concerns Streptococcus pyogenes. The experiment in a line: Compounds were evaluated in vivo for antibacterial activity for mouse protection against Streptococcus pyogenes C 203 after oral administration. The assay is classed as functional. As to conditions: for ED50: Streptococcus pyogenes, C 203, po, read-out: PD50.
For assay [9], the system named is Streptococcus pyogenes. The experiment in a line: Minimum inhibitory concentration was evaluated in vitro against Streptococcus pyogenes C 203. In kind it is functional. An outline of the steps:
as §1

Where [10] appears, read: Escherichia coli, read-out: MIC.
[11] abbreviates: Enterobacter cloacae, read-out: MIC.
[12] abbreviates: Enterococcus faecalis, read-out: MIC.
Setting [13] is: Klebsiella pneumoniae, read-out: MIC.
The mark [14] stands for this setting: Providencia rettgeri, read-out: MIC.
The mark [15] stands for this setting: Pseudomonas aeruginosa, read-out: MIC.
Where [16] appears, read: Staphylococcus aureus, read-out: MIC.
[17] abbreviates: Streptococcus pneumoniae, read-out: MIC.
The mark [18] stands for this setting: Streptococcus pyogenes, read-out: MIC.

Values after ≈ are worked out from the molar mass of the structure shown. Where only a bound is given, the exact number is not on record here.

Consider `Nc1c(F)c(N2CCC(N)C2)cc2c1c(=O)c(C(=O)O)cn2C1CC1` (centres undefined), for which the minimal inhibitory concentration (MIC) – broadly, the lowest concentration found to suppress growth – in the assay with Escherichia coli [1] (setting [10]) was determined as 0.013 µg/mL (≈ 0.0375 µM); with Enterobacter cloacae (setting [11]), 0.013 µg/mL (≈ 0.0375 µM); in the assay on Enterococcus faecalis (setting [12]), 0.1 µg/mL (≈ 0.289 µM); with Klebsiella pneumoniae (setting [13]), 0.025 µg/mL (≈ 0.0722 µM); with Providencia rettgeri (setting [14]) it was 0.1 µg/mL (≈ 0.289 µM); in the assay on Pseudomonas aeruginosa (setting [15]), 0.4 µg/mL (≈ 1.15 µM). Besides, the minimum inhibitory concentration (MIC) with Staphylococcus aureus [4] (setting [16]) was determined as 0.1 µg/mL (≈ 0.289 µM); with Staphylococcus aureus [5] (setting [16]), 0.025 µg/mL (≈ 0.0722 µM); with Streptococcus pneumoniae (setting [17]), 0.025 µg/mL (≈ 0.0722 µM); in the assay on Streptococcus pyogenes [9] (setting [18]), 0.05 µg/mL (≈ 0.144 µM). Besides, the ED50 with Escherichia coli [2] was 8 mg/kg; with Escherichia coli [3] it was 1 mg/kg; in the assay on Streptococcus pyogenes [6], 6 mg/kg; in the assay with Streptococcus pyogenes [8], 110 mg/kg. The compound also yielded a Dose in the assay listed under Mus musculus above 300 mg/kg. The Cytotoxicity in assay [7] amounted to 12 µg/mL.

Consider `CC(N)C1CCN(c2c(F)cc3c(=O)c(C(=O)O)cn(C4CC4)c3c2C(F)(F)F)C1` (racemic), for which the MIC came to 0.2 µg/mL (≈ 0.468 µM) with Escherichia coli [1]; 0.2 µg/mL (≈ 0.468 µM) in the assay with Enterobacter cloacae; 0.025 µg/mL (≈ 0.0585 µM) in the assay on Enterococcus faecalis; 0.2 µg/mL (≈ 0.468 µM) with Klebsiella pneumoniae; 0.4 µg/mL (≈ 0.936 µM) in the assay on Providencia rettgeri; 1.6 µg/mL (≈ 3.74 µM) against Pseudomonas aeruginosa. Moreover, the MIC turned out to be 0.013 µg/mL (≈ 0.0304 µM) against Staphylococcus aureus [4], 0.006 µg/mL (≈ 0.014 µM) with Staphylococcus aureus [5], 0.006 µg/mL (≈ 0.014 µM) in the assay on Streptococcus pneumoniae and 0.006 µg/mL (≈ 0.014 µM) with Streptococcus pyogenes [9]. In the assay filed under Mus musculus, this compound displayed a Dose above 100 mg/kg. Moreover, the PD50 in the assay with Streptococcus pyogenes [6] worked out at 0.3 mg/kg; in the assay on Streptococcus pyogenes [8] it was 0.7 mg/kg. In [7], this compound came in with a Cytotoxicity of 19 µg/mL.

`CCN[C@H](C)[C@H]1CCN(c2c(F)cc3c(=O)c(C(=O)O)cn(C4CC4)c3c2OC)C1` (racemic): the MIC with Escherichia coli [1] (setting [10]) worked out at 0.1 µg/mL (≈ 0.24 µM); in the assay on Enterobacter cloacae (setting [11]) it was 0.1 µg/mL (≈ 0.24 µM); with Enterococcus faecalis (setting [12]), 0.025 µg/mL (≈ 0.0599 µM); with Klebsiella pneumoniae (setting [13]) it was 0.2 µg/mL (≈ 0.479 µM); in the assay with Providencia rettgeri (setting [14]), 0.4 µg/mL (≈ 0.958 µM); in the assay on Pseudomonas aeruginosa (setting [15]), 3.1 µg/mL (≈ 7.43 µM). The MIC is 0.013 µg/mL (≈ 0.0311 µM) in the assay on Staphylococcus aureus [4] (setting [16]), 0.003 µg/mL (≈ 0.00719 µM) in the assay on Staphylococcus aureus [5] (setting [16]), 0.006 µg/mL (≈ 0.0144 µM) in the assay on Streptococcus pneumoniae (setting [17]) and 0.006 µg/mL (≈ 0.0144 µM) in the assay on Streptococcus pyogenes [9] (setting [18]). The ED50 turned out to be 5 mg/kg in the assay with Escherichia coli [2], 2 mg/kg with Escherichia coli [3], 0.2 mg/kg in the assay with Streptococcus pyogenes [6] and 0.5 mg/kg in the assay with Streptococcus pyogenes [8]. The Dose in the assay listed under Mus musculus is above 100 mg/kg. The Cytotoxicity in [7] amounted to 110 µg/mL.

With `NC1CCN(c2c(F)cc3c(=O)c(C(=O)O)cn(C4CC4)c3c2C(F)(F)F)C1` (centres undefined), the MIC was determined as 0.1 µg/mL (≈ 0.25 µM) in the assay with Escherichia coli [1] (setting [10]), 0.1 µg/mL (≈ 0.25 µM) with Enterobacter cloacae (setting [11]) and 0.2 µg/mL (≈ 0.501 µM) with Staphylococcus aureus [4] (setting [16]). Besides, the ED50 was 3 mg/kg in the assay on Escherichia coli [2], 1 mg/kg in the assay on Escherichia coli [3] and 22 mg/kg in the assay on Streptococcus pyogenes [6]. In the assay listed under Mus musculus, this compound yielded a Dose above 100 mg/kg. In [7], this compound returned a Cytotoxicity of 250 µg/mL.

With `CNC(C)C1CCN(c2cc3c(c(N)c2F)c(=O)c(C(=O)O)cn3C2CC2)C1` (racemic), the MIC amounted to 0.1 µg/mL (≈ 0.257 µM) in the assay with Escherichia coli [1] (setting [10]); 0.1 µg/mL (≈ 0.257 µM) with Enterobacter cloacae (setting [11]); 0.025 µg/mL (≈ 0.0644 µM) in the assay with Enterococcus faecalis (setting [12]); 0.2 µg/mL (≈ 0.515 µM) in the assay on Klebsiella pneumoniae (setting [13]); 0.4 µg/mL (≈ 1.03 µM) in the assay with Providencia rettgeri (setting [14]); 1.6 µg/mL (≈ 4.12 µM) in the assay on Pseudomonas aeruginosa (setting [15]). For the same compound, the minimum inhibitory concentration (MIC) was determined as 0.05 µg/mL (≈ 0.129 µM) in the assay with Staphylococcus aureus [4] (setting [16]), 0.006 µg/mL (≈ 0.0154 µM) with Staphylococcus aureus [5] (setting [16]), 0.013 µg/mL (≈ 0.0335 µM) in the assay with Streptococcus pneumoniae (setting [17]) and 0.025 µg/mL (≈ 0.0644 µM) in the assay with Streptococcus pyogenes [9] (setting [18]). Moreover, the Dose in the assay filed under Mus musculus was above 100 mg/kg. The values for the ED50 in the assay with Streptococcus pyogenes [6] and in the assay with Streptococcus pyogenes [8] were 1 mg/kg and 8 mg/kg, respectively. In addition, in assay [7], the Cytotoxicity was determined as 290 µg/mL.

With `CCNC[C@@H]1CCN(c2c(F)cc3c(=O)c(C(=O)O)cn(CC)c3c2F)C1`, the minimum inhibitory concentration (MIC) with Escherichia coli [1] (setting [10]) came to 0.1 µg/mL (≈ 0.264 µM); with Enterobacter cloacae (setting [11]), 0.2 µg/mL (≈ 0.527 µM); in the assay with Enterococcus faecalis (setting [12]), 0.1 µg/mL (≈ 0.264 µM); in the assay with Klebsiella pneumoniae (setting [13]), 0.1 µg/mL (≈ 0.264 µM); with Providencia rettgeri (setting [14]) it was 0.2 µg/mL (≈ 0.527 µM); in the assay with Pseudomonas aeruginosa (setting [15]), 1.6 µg/mL (≈ 4.22 µM). Besides, the MIC amounted to 0.05 µg/mL (≈ 0.132 µM) in the assay with Staphylococcus aureus [4] (setting [16]), 0.05 µg/mL (≈ 0.132 µM) in the assay with Staphylococcus aureus [5] (setting [16]), 0.1 µg/mL (≈ 0.264 µM) in the assay with Streptococcus pneumoniae (setting [17]) and 0.1 µg/mL (≈ 0.264 µM) in the assay with Streptococcus pyogenes [9] (setting [18]). The ED50 in the assay on Escherichia coli [2] came out at 10 mg/kg; in the assay on Escherichia coli [3], 3 mg/kg; in the assay on Streptococcus pyogenes [6], 4 mg/kg; in the assay on Streptococcus pyogenes [8] it was 10 mg/kg. Besides, the Dose in the assay filed under Mus musculus worked out at 1.5 mg/kg. In assay [7], this compound showed a Cytotoxicity of 190 µg/mL.
